ChEMBL document CHEMBL1123142, “1,2,4-Triazolo[4,3-a]quinoxaline-1,4-diones as antiallergic agents” (J Med Chem, 1985)
Values joined by “and” are separate entries in the source; they are usually repeats but may differ in a detail not shown here. Equal values may be shown once.

Assays:
[1] = species on record: Rattus norvegicus; experiment: Concentration required to inhibit Antigen-induced release of Histamine from rat mast cells at 100 uM; assay type: functional; conditions: Mast cell
[2] = tested on: Rattus norvegicus; experiment: Percent inhibitory activity in rat passive cutaneous anaphylaxis test at a dose of 25 mg/kg administered perorally; assay type: functional; conditions: for inhibition in vivo at 25 mg/kg: Rattus norvegicus, po; for Inhibition: route oral, 25 mg/kg
Method in brief: (§1)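 Rats immunized i.m. with ovalbumin plus aluminum hydroxide, plus B. pertussis i.p., gave IgE antiovalbumin serum. Naive male Sprague-Dawley rats were sensitized intradermally at dorsal sites (1:20), with 48 h latency. Compound was given orally in 1% methylcellulose, 10 min before i.v. challenge with 4 mg ovalbumin in 1% Evans blue. Blued wheal areas were read at 30 min. Groups of 4–8; mean ± SE, Student's t test.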

[3] = species on record: Rattus norvegicus; experiment: Concentration required to inhibit Antigen-induced release of Histamine from rat mast cells; assay type: functional, cell-based; conditions: read-out: I50
[4] = tested on: Rattus norvegicus; experiment: Effective dose against IgE-mediated cutaneous anaphylaxis in the rat after peroral administration; assay type: functional; conditions: po; method in brief: as §1
[5] = tested on: Rattus norvegicus; experiment: Percent inhibitory activity in rat passive cutaneous anaphylaxis test at a dose of 25 mg/kg, ip; assay type: functional; conditions: route intraperitoneal
[6] = tested on: Rattus norvegicus; experiment: Percent inhibitory activity in rat passive cutaneous anaphylaxis test at a dose of 10 mg/kg administered perorally; assay type: functional; conditions: route oral; method in brief: as §1
[7] = tested on: Rattus norvegicus; experiment: Effective dose against IgE-mediated cutaneous anaphylaxis in the rat after ip administration; assay type: functional

| Compound | inhibition in vivo at 25 mg/kg [2] | IC50 [3] | also measured |
| --- | --- | --- | --- |
| COC(=O)n1nc2c(=O)n(C)c3ccccc3n2c1=O | – | – | inhibition at 100 µM [1]: 30% |
| COc1ccc2c(c1)n(C)c(=O)c1nnc(O)n12 | 10% | 3 µM | – |
| CCCn1c(=O)c2nnc(O)n2c2ccc(Cl)cc21 | 53% | 0.4 µM | ED50 [4]: 3 mg/kg |
| Cc1ccc2c(c1)n(C)c(=O)c1nnc(O)n12 | 18% | 6 µM | – |
| Cn1c(=O)c2nnc(O)n2c2ccc(Cl)cc21 | 22% | 10 µM | ED50 [4]: > 125 mg/kg |
| CC(=O)n1nc2c(=O)n(C)c3cc(C)c(C)cc3n2c1=O | 26% | 43 µM | – |
| Cn1c(=O)c2nnc(O)n2c2cc(Cl)ccc21 | 42% | 0.4 µM | – |
| Oc1nc2ccccc2n2c(O)nnc12 | 40% | – | inhibition at 100 µM [1]: 20% |
| CCCn1c(=O)c2nn(CC(=O)OCC)c(=O)n2c2ccc(Cl)cc21 | – | – | inhibition at 100 µM [1]: 20%; inhibition in vivo at 25 mg/kg [5]: 14% |
| Cn1c(=O)c2nnc(O)n2c2ccccc21 | 38% | 40 µM | inhibition in vivo at 10 mg/kg [6]: 56%; ED50 [4]: 6 mg/kg |
| CCCn1c(=O)c2nn(C(=O)/C=C/c3ccccc3)c(=O)n2c2ccc(Cl)cc21 | 38% | 1 µM | ED50 [4]: > 100 mg/kg |
| COc1cc2c(c(Cl)c1OC)n(C)c(=O)c1nnc(O)n12 | 27% | 35 µM | – |
| Cn1c(=O)c2nnc(O)n2c2ccc(O)cc21 | 20% | – | inhibition at 100 µM [1]: 29% |
| C=CCn1nc2c(=O)n(CCC)c3cc(Cl)ccc3n2c1=O | – | – | inhibition at 100 µM [1]: 20% |
| CC(=O)n1nc2c(=O)n(C)c3ccccc3n2c1=O | – | 25 µM | Inhibition [2]: 27% and 63% |
| CCCn1c(=O)c2nn(C(C)=O)c(=O)n2c2ccc(Cl)cc21 | – | 0.1 µM | inhibition in vivo at 25 mg/kg [5]: 42% |
| CC(=O)c1ccc2c(c1)n(C)c(=O)c1nnc(O)n12 | 49% | 1 µM | – |
| Cc1cc2c(cc1C)n1c(O)nnc1c(=O)n2C | – | 12 µM | – |
| CCCn1c(=O)c2nn(C)c(=O)n2c2ccc(Cl)cc21 | – | 1 µM | ED50 [4]: > 100 mg/kg |
| Cn1c(=O)c2nn(S(C)(=O)=O)c(=O)n2c2ccccc21 | 25% | – | inhibition at 100 µM [1]: 2% |
| CC(=O)n1nc2c(=O)n(C(C)=O)c3ccccc3n2c1=O | 36% | 10 µM | – |
| Cc1cccc2c1n(C)c(=O)c1nnc(O)n12 | 35% | 17 µM | Inhibition [2]: 53% |
| CCCn1c(=O)c2nnc(O)n2c2ccccc21 | 58% | 8 µM | inhibition in vivo at 10 mg/kg [6]: 84%; ED50 [4]: 3 mg/kg |
| Cn1c(=O)c2nnc(O)n2c2ccc(C(F)(F)F)cc21 | 52% | 1 µM | ED50 [4]: 12 mg/kg; Inhibition [2]: 69% |
| Cn1nc2c(=O)n(C)c3ccccc3n2c1=O | 0% | – | inhibition at 100 µM [1]: 30% |
| O=C([O-])c1cc(=O)c2c(OCC(O)COc3cccc4oc(C(=O)[O-])cc(=O)c34)cccc2o1.[Na+].[Na+] [CROMOLYN SODIUM] | – | – | ED50 [7]: 6 mg/kg |
